CHRM4 agonist = agonists of human muscarinic M4 receptor (CHRM4); P08173; CHO-K1 hM4/Gqi5, Fluo-8 calcium fluorescence; vehicle 0%, full acetylcholine response 100%; activation, % at 3 µM; 360,000 compounds, 0.14% hits; AID 624127;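 active = activation above the run mean over all test wells plus 3 SD, cut at about 32% in these data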;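 note: peak over basal fluorescence ratio per well then scaled between controls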
Target sequence (P08173 whole entry, looked up): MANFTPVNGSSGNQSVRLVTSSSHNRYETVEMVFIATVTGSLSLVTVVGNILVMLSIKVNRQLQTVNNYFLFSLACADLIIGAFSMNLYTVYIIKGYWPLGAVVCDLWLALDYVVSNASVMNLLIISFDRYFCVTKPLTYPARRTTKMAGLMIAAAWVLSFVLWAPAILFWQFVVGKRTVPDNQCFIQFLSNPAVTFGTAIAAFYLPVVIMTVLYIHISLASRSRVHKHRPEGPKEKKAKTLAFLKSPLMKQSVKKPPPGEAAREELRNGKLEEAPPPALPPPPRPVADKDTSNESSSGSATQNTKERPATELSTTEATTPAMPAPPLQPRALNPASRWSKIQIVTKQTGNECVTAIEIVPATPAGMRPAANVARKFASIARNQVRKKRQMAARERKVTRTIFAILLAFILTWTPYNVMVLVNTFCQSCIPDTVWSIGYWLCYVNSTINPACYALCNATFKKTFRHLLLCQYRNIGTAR
M5 ag = CHRM5 agonism in calcium assay; 360,000 compounds, 0.19% hits; CHO-K1 hM5 cells, Fluo-8 calcium fluorescence; 0% DMSO wells, 100% maximal acetylcholine response; activation, % at 3 µM; P08912;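 active = activation above the run's mean over test compounds plus 3 SD, cut at about 23% in these data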;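 note: signal is peak over basal fluorescence ratio across the kinetic read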
CHRM5 PAM = potentiates acetylcholine response at human M5 receptor; P08912; CHO-K1 hM5, Fluo-8 calcium, ACh EC20 PAM; 0% = ACh EC20, 100% = ACh EC100; activation, % at 3 µM; 360,000 compounds, 0.3% hits; AID 624038;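 active = activation above the run cutoff, the mean activation of all test compounds plus 3 SD, cut at about 18% in these data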
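Assay system – human M5 receptor in CHO-K1 cells · Read-out – % activation, ACh-normalized · Technique – Fluo-8 calcium fluorescence · Dosing – single-point, 3 µM nominal · Incubation – Fluo-8 loading 80 min at 37 °C plus 30 min room temperature · Repeats – singlicate, one well per test compound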
M4 PAM = positive allosteric modulators of human muscarinic M4 receptor | CHO-K1 hM4/Gqi5, Fluo-8 calcium fluorescence, ACh EC20; 0% = ACh EC20, 100% = maximal ACh | activation, % at 3 µM | 360,000 compounds, 0.4% hits | AID 624126;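 active = activation above its plate's cutoff, the mean activation of sample wells plus 3 SD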
M5 antag = antagonists of human muscarinic M5 receptor (CHRM5); P08912; 360,000 compounds, 0.59% hits; inhibition, % at 3 µM; CHO-hM5 cells, Fluo-8 calcium fluorescence, ACh EC80;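 active = inhibition above a per-plate cutoff, the mean of that plate's test compounds plus 3 SD, cut at about 27% in these data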
M4 antag = blocks acetylcholine activation of human M4 receptor. 360,000 compounds, 0.73% hits. CHO-hM4 cells, ACh EC80, Fluo-8 calcium fluorescence. inhibition, % at 3 µM;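 active = inhibition above its plate's cutoff, the mean inhibition of sample wells plus 3 SD, cut at about 27% in these data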
Hits are given with their value. This is a sample that favours compounds with a hit; in the whole collection about 1.8% have one here.

How did Nc1ccn([C@@H]2O[C@H](CNC(=O)[C@H]3CCC(=O)N3)[C@@H](O)[C@H]2O)c(=O)n1 do in these assays?
CHRM4 agonist: inactive; M5 ag: inactive; CHRM5 PAM: inactive; M4 PAM: inactive; M5 antag: inactive; M4 antag: inactive

Results for CCOC(=O)c1cnc2c(Cl)cccc2c1NCCN(C)C ?
CHRM4 agonist: inactive; M5 ag: inactive; CHRM5 PAM: 45; M4 PAM: inactive; M5 antag: inactive; M4 antag: inactive

How did CCC(O)C1CCN(C(=O)c2cc(COc3ccc4ncccc4c3)on2)CC1 (stereo not given) do in these assays?
CHRM4 agonist: inactive; M5 ag: inactive; CHRM5 PAM: inactive; M4 PAM: inactive; M5 antag: 35; M4 antag: inactive

How did Cn1nc(C(C)(C)C)c([N+](=O)[O-])c1C(=O)NC(C)(C)C do in these assays?
CHRM4 agonist: inactive; M5 ag: inactive; CHRM5 PAM: inactive; M4 PAM: 32; M5 antag: inactive; M4 antag: inactive

Results for CC1C(=O)NN=C1C(=O)N/N=C\c1ccc(O)cc1O (stereo not given) ?
CHRM4 agonist: inactive; M5 ag: inactive; CHRM5 PAM: inactive; M4 PAM: 29; M5 antag: inactive; M4 antag: inactive

How did COc1ccc(OC)c(/C=N/NC(=O)C(=O)N2CCCC2)c1 do in these assays?
CHRM4 agonist: inactive; M5 ag: inactive; CHRM5 PAM: inactive; M4 PAM: 22.4; M5 antag: inactive; M4 antag: inactive

What do the screens show for `CCc1nc2ccc(C(=O)N3CCCC(C(N)=O)C3)cn2c1N(C)Cc1ccc(OC)cc1` (stereo not given)?
CHRM4 agonist: inactive; M5 ag: inactive; CHRM5 PAM: inactive; M4 PAM: inactive; M5 antag: inactive; M4 antag: inactive

How did CC(C)c1ccc(NC(=O)CSc2nc3ccsc3c(=O)n2CCC(=O)O)cc1 do in these assays?
CHRM4 agonist: inactive; M5 ag: inactive; CHRM5 PAM: inactive; M4 PAM: inactive; M5 antag: inactive; M4 antag: inactive

Results for CCOc1ccc(CNC(=O)c2cccc(NC(=O)C3=C(C)OCCS3)c2)cc1 ?
CHRM4 agonist: inactive; M5 ag: inactive; CHRM5 PAM: inactive; M4 PAM: inactive; M5 antag: 30; M4 antag: inactive

Results for COc1ccc(CCNC(=O)C2CCCN(S(=O)(=O)c3ccccc3)C2)cc1 (stereo not given) ?
CHRM4 agonist: inactive; M5 ag: inactive; CHRM5 PAM: inactive; M4 PAM: inactive; M5 antag: inactive; M4 antag: inactive

How did CN(C)c1ccc(/C=C/c2ccc3ccccc3n2)cc1 do in these assays?
CHRM4 agonist: inactive; M5 ag: inactive; CHRM5 PAM: inactive; M4 PAM: inactive; M5 antag: inactive; M4 antag: inactive

How did Cc1ccnn1-c1ccc(C(=O)OCC(=O)Nc2ccc(F)cc2)cc1 do in these assays?
CHRM4 agonist: inactive; M5 ag: inactive; CHRM5 PAM: inactive; M4 PAM: inactive; M5 antag: inactive; M4 antag: inactive

What do the screens show for `Cc1ccc(NC(=O)c2cc([N+](=O)[O-])ccc2N2CCOCC2)cc1C`?
CHRM4 agonist: inactive; M5 ag: inactive; CHRM5 PAM: inactive; M4 PAM: inactive; M5 antag: inactive; M4 antag: inactive

Results for O=C(CN1CCN(Cc2ccc3c(c2)OCO3)CC1)Nc1ccc2[nH]c(=O)[nH]c2c1 ?
CHRM4 agonist: inactive; M5 ag: inactive; CHRM5 PAM: inactive; M4 PAM: 16; M5 antag: inactive; M4 antag: inactive

Results for C=CCc1cccc(/C=N/n2cnnc2)c1O ?
CHRM4 agonist: inactive; M5 ag: inactive; CHRM5 PAM: inactive; M4 PAM: 41; M5 antag: inactive; M4 antag: inactive

How did CC[C@]12c3[nH]c4ccccc4c3CCN1C(=O)C(CC(=O)NCC13CC4CC(CC(C4)C1)C3)C[C@@H]2C(=O)N1CCN(C(=O)c2ccco2)CC1 (stereo not given in full) do in these assays?
CHRM4 agonist: inactive; M5 ag: inactive; CHRM5 PAM: inactive; M4 PAM: inactive; M5 antag: inactive; M4 antag: 33

Results for CN1CCN(c2ccc([N+](=O)[O-])cc2C(=O)c2ccc(Br)cc2)CC1 ?
CHRM4 agonist: inactive; M5 ag: inactive; CHRM5 PAM: inactive; M4 PAM: inactive; M5 antag: 37; M4 antag: inactive

How did CC(=O)c1c[nH]c(C(=O)NC2CCCCCC2)c1 do in these assays?
CHRM4 agonist: inactive; M5 ag: inactive; CHRM5 PAM: inactive; M4 PAM: inactive; M5 antag: inactive; M4 antag: inactive

How did CCN1CCN(C(=O)c2ccc3c(c2)S(=O)(=O)c2ccccc2C3=O)CC1 do in these assays?
CHRM4 agonist: inactive; M5 ag: inactive; CHRM5 PAM: inactive; M4 PAM: inactive; M5 antag: inactive; M4 antag: inactive

What do the screens show for `Cc1ccc(Cn2cccc(NC(=O)NC3CCCCC3)c2=O)cc1`?
CHRM4 agonist: inactive; M5 ag: inactive; CHRM5 PAM: 33.8; M4 PAM: inactive; M5 antag: inactive; M4 antag: inactive

How did O=C(NCc1ccon1)C1CCC(=O)N(CCc2ccc(Cl)cc2)C1 (stereo not given) do in these assays?
CHRM4 agonist: inactive; M5 ag: inactive; CHRM5 PAM: 21; M4 PAM: 16; M5 antag: inactive; M4 antag: inactive

Results for CCN(CC(=O)Nc1c(F)cccc1F)C(=O)CCc1nc2cc(S(=O)(=O)N3CCOCC3)ccc2n1C ?
CHRM4 agonist: inactive; M5 ag: inactive; CHRM5 PAM: inactive; M4 PAM: inactive; M5 antag: inactive; M4 antag: inactive

Results for CCOC(=O)N1CCN(C(=O)CCCCn2c(=S)[nH]c3ccsc3c2=O)CC1 ?
CHRM4 agonist: inactive; M5 ag: inactive; CHRM5 PAM: inactive; M4 PAM: 19; M5 antag: inactive; M4 antag: inactive

How did COc1ccc(CCN2C(=O)CSC2=Nc2ccc(C(C)C)cc2)cc1OC do in these assays?
CHRM4 agonist: inactive; M5 ag: inactive; CHRM5 PAM: inactive; M4 PAM: inactive; M5 antag: 35; M4 antag: 37

How did C[C@H](NC(=O)c1nc[nH]c1C(=O)NCc1ccc(CNC(=O)OC(C)(C)C)cc1)C(=O)OCc1ccccc1 do in these assays?
CHRM4 agonist: inactive; M5 ag: inactive; CHRM5 PAM: inactive; M4 PAM: inactive; M5 antag: 29; M4 antag: 50

Results for Cc1cc(C)cc(C(=O)Nc2cc3c4c(c2)CC(=O)N4CCC3)c1 ?
CHRM4 agonist: inactive; M5 ag: inactive; CHRM5 PAM: inactive; M4 PAM: inactive; M5 antag: inactive; M4 antag: inactive

What do the screens show for `CC1=C(C(=O)OC2CCCCCC2)C(c2ccc(C)o2)C2=C(CCCC2=O)N1` (stereo not given)?
CHRM4 agonist: inactive; M5 ag: inactive; CHRM5 PAM: inactive; M4 PAM: inactive; M5 antag: inactive; M4 antag: inactive

Results for Cc1ccc2[nH]c(=O)c(CN(C(=O)c3cccc([N+](=O)[O-])c3)C(C)C)cc2c1 ?
CHRM4 agonist: inactive; M5 ag: inactive; CHRM5 PAM: inactive; M4 PAM: inactive; M5 antag: inactive; M4 antag: inactive

Compound activity as filed in PubChem.
